Results as given in ChEMBL document CHEMBL4513216, “Probing the Open Global Health Chemical Diversity Library for Multistage-Active Starting Points for Next-Generation Antimalarials” (ACS Infect Dis, 2020).

Assay: Toxicity liver stage against HepG2, at 10uM
Format: cell-based
Set-up: test concentration 10 uM, cell line HepG2-A16-CD81EGFP
Settings: human, HepG2-A16-CD81EGFP cells; read-out: INHIBITION
Summary of the method: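 Uninfected HepG2-A16-CD81EGFP cells, 3 × 10^3 per well, 1536-well, plated on prespotted compound at 10 μM final, parasite-free screening media added to match infected plates; puromycin 10 μM positive, DMSO 0.5% negative; run in parallel with 48 h PbLuc assay at 37 °C, 5% CO2; viability by CellTiter-Glo luminescence, normalized to controls.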
Work on `CN1CC=C(c2noc(CCC(=O)N3CCCC3)n2)CC1` yielded a cytotoxicity at 10 µM of 4.87%.
Work on `COc1ccc(NC(=O)N2CCCC2c2ccco2)c(OC)c1` (stereo not given) yielded a cytotoxicity at 10 µM of 10.8%.
For `Nc1nc2c(c3c1C(=O)NC3=O)CCC2`, the cytotoxicity at 10 µM was -4.21%.
In the case of `CCOC(=O)c1nc(COc2c(C)occc2=O)no1`, the cytotoxicity at 10 µM is reported as 3.79%.
`Cn1c(C(=O)Nc2nc[nH]n2)cc2ccccc21` gave a cytotoxicity at 10 µM of 1.24%.
For `COCC(C)(O)CNC(=O)Nc1cccc(OC)c1OC` (stereo not given), the cytotoxicity at 10 µM was -2.75%.
`N#Cc1ccccc1NC(=O)C1CN(C(=O)c2ccc3c(c2)OCO3)C1` showed a cytotoxicity at 10 µM of -8.64%.
For `O=S1(=O)N=C(SCc2ccc(Cl)cc2)Nc2ccc(F)cc21`, the cytotoxicity at 10 µM was 27.6%.
With `CCCNC(=O)c1cc2c([nH]c1=O)CC(c1cccs1)CC2=O` (stereo not given) the cytotoxicity at 10 µM was 50.9%.
`Cc1nc(NC2CCCC2)c2c(n1)c(C)nn2C` gave a cytotoxicity at 10 µM of 14.1%.
Compound `CCn1nc(C)c(CNC(=O)c2nnc3ccc(OC)cc3n2)c1C` has a cytotoxicity at 10 µM of 6.58%.
For `Cc1nn(C)c2cnn(CCCNS(=O)(=O)Cc3ccccc3)c12`, the cytotoxicity at 10 µM was 0.999%.
With `CC(=O)N1CCC(c2cncc(N3CCOCC3)n2)CC1` the cytotoxicity at 10 µM was 3.66%.
`O=C1CCC[C@]2(CN(S(=O)(=O)N3CCOCC3)C[C@H]2c2cccnc2)N1` gave a cytotoxicity at 10 µM of -0.701%.
`CC(=O)N1CCC(c2cncc(Oc3ccccc3)n2)CC1` gave a cytotoxicity at 10 µM of 6.05%.
`NCCn1nc(C2CCN(C(=O)CC3CCCCC3)C2)c2nccnc21` (stereo not given) gave a cytotoxicity at 10 µM of -0.645%.
In the case of `Cc1nc2n(n1)CC(Nc1ncnc3c1CCC3)CC2` (stereo not given), the cytotoxicity at 10 µM is reported as -44.1%.
Work on `CC(C#N)CN(C)Cc1c(Cl)ccc2cccnc12` (stereo not given) yielded a cytotoxicity at 10 µM of -39%.
Compound `CC(=O)NC(Cc1c[nH]c2cc(F)ccc12)C(=O)Nc1cnn(C)c1` (stereo not given) has a cytotoxicity at 10 µM of 13.9%.
`CC(C)n1nnnc1-c1ccc(NC(=O)CC(F)(F)F)cc1F` showed a cytotoxicity at 10 µM of 6.62%.
`Cc1noc(C)c1S(=O)(=O)N(CC(N)=O)CC(C)C` showed a cytotoxicity at 10 µM of -6.46%.
`CCOCC(=O)NCC1(NC(C)c2ccccc2)CCOCC1` (stereo not given) gave a cytotoxicity at 10 µM of -8.01%.
In the case of `O=C(NCCSCc1cccs1)C1CCCN(C(=O)N2CCCC2)C1` (stereo not given), the cytotoxicity at 10 µM is reported as -13.6%.
`CNC(=O)NC(=O)CCSc1ccccc1Cl` showed a cytotoxicity at 10 µM of -5.13%.
With `Cc1nnc(N2CCNCC2)c(C(N)=O)c1C` the cytotoxicity at 10 µM was 3.52%.
For `CCOc1cccc(NC(=O)Cc2cccc(O)c2)n1`, the cytotoxicity at 10 µM was -0.116%.
For `COC(=O)C(NC(=O)COC1CCCCC1)c1ccccc1` (stereo not given), the cytotoxicity at 10 µM was -21.4%.
Work on `CC(c1ccc(F)c(F)c1)N(C)CCS(=O)(=O)CCC(N)=O` (stereo not given) yielded a cytotoxicity at 10 µM of -52.2%.
With `CC(C)C1CN(C(=O)c2ccc(N3CCCC3)nc2)CCS1` (stereo not given) the cytotoxicity at 10 µM was -4.81%.
`Cc1cc(C(=O)N2CCn3cc(CN(C)C)nc3C2)no1` gave a cytotoxicity at 10 µM of -80.5%.
With `CC1=N[C@@]2(CC[C@@H]3CN(S(=O)(=O)C4CC4)C[C@@H]32)C(=O)N1CC(C)C` the cytotoxicity at 10 µM was -76.8%.
For `O=C1CC(c2ccncc2)C2(CCN(C(=O)c3ccnnc3)CC2)N1` (stereo not given), the cytotoxicity at 10 µM was -80.4%.
With `Cc1noc([C@@H]2CCO[C@@H]3CCN(Cc4nccs4)C[C@@H]32)n1` the cytotoxicity at 10 µM was -75.8%.
In the case of `COCC(=O)N1CC[C@@H](N2CCN(C)CC2)[C@@H]1Cc1ccccc1`, the cytotoxicity at 10 µM is reported as -66.1%.
In the case of `Cn1cccc1C(=O)N1CC[C@H]2C[C@@H](c3ccncn3)O[C@@H]2C1`, the cytotoxicity at 10 µM is reported as 0.77%.
For `Fc1cnc(N2CCOCC3(CCCN(c4nncs4)C3)C2)nc1` (stereo not given), the cytotoxicity at 10 µM was 2.01%.
For `Cc1ccc(C(=O)N2C[C@@H](OCC3CCOCC3)[C@H]3OCCC[C@H]32)o1`, the cytotoxicity at 10 µM was -3.55%.
Compound `O=C(c1ccc2nccnc2c1)N1CCN(CCO)[C@@H]2CS(=O)(=O)C[C@@H]21` has a cytotoxicity at 10 µM of -10.4%.
For `O=C(Cc1ccc(O)c(F)c1)N1CCC2(CCNCC2)CC1`, the cytotoxicity at 10 µM was -7.43%.
Compound `CC(C)(C)NC(=O)[C@@H]1Cc2ccccc2CN1Cc1cccs1` has a cytotoxicity at 10 µM of -2.14%.
For `CCc1ccc2nc(NCCCN(CCO)CCO)cc(C)c2c1`, the cytotoxicity at 10 µM was -13.3%.
Compound `CCN(C(C)=O)C1CCN(c2nccc(C3CCCC3)n2)C1` (stereo not given) has a cytotoxicity at 10 µM of -5.35%.
`CC(C)c1nc(CN(C)C(=O)c2ccccc2C2CCNC2)cs1` (stereo not given) gave a cytotoxicity at 10 µM of 4.46%.
Compound `OCC1(O)CCN(Cc2ccc(C3CCCCO3)o2)CC1` (stereo not given) has a cytotoxicity at 10 µM of -5.95%.
With `Cc1n[nH]c(C)c1CCc1ccc(S(C)(=O)=O)cc1` the cytotoxicity at 10 µM was 6.29%.
`Cc1ccc(F)c(NC(=O)CCC(=O)N(C)Cc2cc(C3CC3)[nH]n2)c1` showed a cytotoxicity at 10 µM of 7.28%.
In the case of `CN1CC2(CCN(C(=O)Cc3ccc(O)c(F)c3)CC2)CC1=O`, the cytotoxicity at 10 µM is reported as 1.87%.
For `CC(C)CN1C(=O)CC[C@H]2CN(Cc3ncc[nH]3)CC[C@H]21`, the cytotoxicity at 10 µM was -3.25%.
Compound `O=C(O)C1c2nc[nH]c2CCN1CC(c1ccccc1)c1ccccc1` (stereo not given) has a cytotoxicity at 10 µM of -7.97%.
With `Cc1ccc2c(c1)cc(CN1CC[C@](C)(O)[C@H](C)C1)n2C` the cytotoxicity at 10 µM was 0.379%.
With `CCn1c(CC2CCN(S(=O)(=O)c3cccs3)CC2)nn(C)c1=O` the cytotoxicity at 10 µM was 3.63%.
With `CN(C)C(=O)c1noc2c1CN(C(=O)CCCN1CCCCC1)CC2` the cytotoxicity at 10 µM was -10.5%.
Compound `CCCN1CCCC1c1ccc(C(=O)N2CCOCC2)s1` (stereo not given) has a cytotoxicity at 10 µM of -146%.
Compound `NCC1CN(c2nc(-c3ccccc3)nc3c2CCNCC3)CCO1` (stereo not given) has a cytotoxicity at 10 µM of -14.9%.
In the case of `CCNC(=O)[C@@H]1C[C@@H](NC(=O)Cc2ccccn2)CN1CCCSC`, the cytotoxicity at 10 µM is reported as -6.72%.
With `CCc1nc(C2CCCN(C(=O)c3ccccc3Cl)C2)no1` (stereo not given) the cytotoxicity at 10 µM was -5.43%.
For `CCn1ncc2c1CCCC2NCc1ccc(OC)cc1OC` (stereo not given), the cytotoxicity at 10 µM was -2.06%.
Work on `Cc1nccn1C1CCCN(C(=O)c2cc3c(F)cccc3[nH]2)C1` (stereo not given) yielded a cytotoxicity at 10 µM of 5.32%.
For `COCc1nc(CN(CC(N)=O)C(C)C)cs1`, the cytotoxicity at 10 µM was -8.39%.
Compound `O=C(CN1CCCC(Cn2cncn2)C1)NCCc1cccs1` (stereo not given) has a cytotoxicity at 10 µM of -17.6%.
For `CCc1nc(CN2CCN(CC(O)c3ccccc3)CC2)no1` (stereo not given), the cytotoxicity at 10 µM was -15.3%.
Compound `Cc1cccc(C(=O)NCc2ccc(S(N)(=O)=O)cc2)n1` has a cytotoxicity at 10 µM of -4.25%.
With `c1ccc(OCc2ccncc2)c(CNC2CCc3ncnn3C2)c1` (stereo not given) the cytotoxicity at 10 µM was -2.35%.
`c1ccc(-c2nccc(CNCC3CCCN3c3cccnn3)n2)cc1` (stereo not given) gave a cytotoxicity at 10 µM of -1.17%.
Compound `CCOc1ccnc(N2CCN(C(=O)c3cc(Cl)c[nH]3)CC2)n1` has a cytotoxicity at 10 µM of -9.29%.
`CC(C)c1nnc2n1CCN(C(=O)c1ccnc(N(C)C)c1)C2` gave a cytotoxicity at 10 µM of 3.06%.
`Cc1ncccc1CNCC1CCN(CC(O)c2ccccc2)CC1` (stereo not given) gave a cytotoxicity at 10 µM of -6.76%.
`Cc1ccc(NC2CCN(C(=O)CN(C)C3CC3)CC2)nn1` showed a cytotoxicity at 10 µM of 4.64%.
`Cc1ccc(C#N)cc1NC(=O)NC1CCCN(c2ncccn2)C1` (stereo not given) gave a cytotoxicity at 10 µM of -10.2%.
For `CN(CC1CN(Cc2cn3ccsc3n2)CCO1)c1cccnn1` (stereo not given), the cytotoxicity at 10 µM was 4.55%.
`CNC(=O)C1CN(c2ccc(F)cc2)CCN1` (stereo not given) showed a cytotoxicity at 10 µM of 7.9%.
`CCn1nc(C)c(CN(CCCOC)Cc2ccccn2)c1C` gave a cytotoxicity at 10 µM of 5.23%.
In the case of `Cc1ccc(=O)n(CC2(O)CCN(Cc3cc(C)c(O)c(C)c3)CC2)n1`, the cytotoxicity at 10 µM is reported as 1.7%.
Work on `CN(Cc1ccco1)[C@@H]1CN(C(=O)c2ccnnc2)[C@@H]2CCCO[C@H]12` yielded a cytotoxicity at 10 µM of -7.93%.
With `COCCN(C)C[C@@H]1CCC[C@@H]2CN(c3cc(OC)ncn3)C[C@@H]21` the cytotoxicity at 10 µM was 1.75%.
Compound `Cn1cc(C(=O)N2CC[C@@H]3[C@@H]2CCN3Cc2cccc(C#N)c2)cn1` has a cytotoxicity at 10 µM of -71.3%.
In the case of `CCN(CC)c1ncnc2c1CCN(CC1CCOCC1)CC2`, the cytotoxicity at 10 µM is reported as -81.5%.
With `CCN1C[C@H]2[C@@H](C1)N(S(=O)(=O)c1ccccc1)CC[C@H]2OC` the cytotoxicity at 10 µM was -75.3%.
Work on `CN(C)C(=O)CN1C[C@H]2CC[C@@H](C1)N(Cc1ccccc1C#N)C2` yielded a cytotoxicity at 10 µM of -0.898%.
In the case of `Cc1ccc(-c2cc(C3=NC(=CN4CCN(C)CC4)NO3)[nH]n2)cc1`, the cytotoxicity at 10 µM is reported as -10.5%.
